Measurements gathered from unrelated publications.
Target: Activated CDC42 kinase 1 (TNK2, Homo sapiens, UniProt Q07912)

| Structure (SMILES) | test | conditions | measurement | value |
| --- | --- | --- | --- | --- |
| CCCOc1ccc(OC)c(F)c1C(=O)c1ccc(C(=O)N[C@@H]2CNC[C@H]2NC(=O)c2ccc3[nH]ncc3c2)cc1 | enzyme activity, inhibitor | 10 µM | remaining activity | 92% |
| CNC(=O)c1ccccc1Nc1cc(Nc2ccc(N3CCOCC3)cc2OC)ncc1C(F)(F)F | enzyme activity, inhibitor | 1 µM | inhibition | > 50% |
| COc1cccc2c(NCc3ccccc3)nc(-n3c(N)nc4ccccc43)nc12 | target engagement in cells, inhibitor, chemoproteomics | 20 mM | inhibition | 18.9% |
| O=C(Nc1cnn(-c2csc(C(=O)NC3COC3)c2)c1)Nc1ccccc1Cl | enzyme activity, inhibitor | 5 µM | remaining activity | 85.6% |
| O=C(N1CCS(=O)(=O)CC1)N1C[C@H](c2ccc(OC(F)(F)F)cc2)C[C@H](c2nc(C3CC3)no2)C1 | cell-free assay, competition with immobilised ligand | 1 µM | remaining binding | 97% |
| CC/C(=N\NC(=O)NCc1cccc(O)c1)c1ccc(O)c(C)c1O | enzyme activity, inhibitor | 0.1 µM | inhibition | -0.3% |
| N#CC1(c2ccccn2)CCN(Cc2cc(C(=O)N3CCCC3)c(=O)n3ccccc23)CC1 | cell-free assay, competition with immobilised ligand | 1 µM | remaining binding | 85% |
| Cc1ccc(C(=O)NCc2ccsc2)cc1C#Cc1cn(C(C)C)c2ncnc(N)c12 | enzyme activity, inhibitor | 1 µM | activity vs control | 19% |
| Cc1ccc(NC(=O)c2ccc(C)c(C(F)(F)F)c2)cc1C#Cc1nn(C2CCC(O)CC2)c2ncnc(N)c12 (stereo not drawn) | cell-free assay | 10 µM | remaining signal | 4% |
| O=C(O)c1cc(-c2ccc(C3CCNCC3)cc2)c2ccc(-c3ccc(C(F)(F)F)cc3)cc2c1 | cell-free assay, competition with immobilised ligand | 1 µM | remaining binding | 100% |
| O=S1(=O)N=C(NCc2ccc(OC(F)(F)F)cc2)Nc2cc(Cl)ccc21 | binding, competition with immobilised ligand | 10 µM | inhibition | > 90% |
| CCCOc1ccc([C@H]2[C@H](C(=O)O)[C@@H](c3ccc4c(c3)OCO4)CN2CC(=O)Nc2c(CC)cccc2CC)cc1 | cell-free assay, competition with immobilised ligand | 1 µM | remaining binding | 100% |
| Cc1cnc(NC2CCOCC2)nc1-n1cnc(C(=O)NC(CN)c2cc(F)cc(Cl)c2)c1 (stereo not drawn) | enzyme activity, inhibitor, radiometric | 1 µM | remaining activity | 110% |
| CN(C)CC#Cc1ccc(OCCCc2sc(N3CCc4cccc(C(=O)Nc5nc6ccccc6s5)c4C3)nc2C(=O)O)c(F)c1 | cell-free assay, competition with immobilised ligand | 1 µM | remaining binding | 100% |
| N#CCCc1ccc2c(c1)-c1[nH]c3ccc([N+](=O)[O-])cc3c1CC(=O)N2 | cell-free assay | 0.5 µM | remaining signal | 75.4% |
| CC(C)(O)[C@H]1CC[C@H](Nc2ccc3ncc(-c4cccc(C(F)(F)F)c4)n3n2)CC1 | enzyme activity, inhibitor | 1 µM | remaining activity | 5.31% |
| O=C1Nc2ccc(Cl)cc2C1=Cc1cc(Cl)c(O)c(Cl)c1 | cell-free assay | 0.5 µM | remaining signal | 32.4% |
| CC(C)(C)c1nc2c(s1)c1nc(N)ncc1c1ccc(NS(=O)(=O)c3c(F)cccc3F)c(F)c12 | enzyme activity, inhibitor, radiometric | 1 µM | remaining activity | 75% |
